Results gathered from unrelated publications.
Protocols differ between the studies behind these lines.
Target: Serine/threonine-protein kinase D2 (PRKD2, Homo sapiens, UniProt Q9BZL6)
One construct used (Q9BZL6 1-878): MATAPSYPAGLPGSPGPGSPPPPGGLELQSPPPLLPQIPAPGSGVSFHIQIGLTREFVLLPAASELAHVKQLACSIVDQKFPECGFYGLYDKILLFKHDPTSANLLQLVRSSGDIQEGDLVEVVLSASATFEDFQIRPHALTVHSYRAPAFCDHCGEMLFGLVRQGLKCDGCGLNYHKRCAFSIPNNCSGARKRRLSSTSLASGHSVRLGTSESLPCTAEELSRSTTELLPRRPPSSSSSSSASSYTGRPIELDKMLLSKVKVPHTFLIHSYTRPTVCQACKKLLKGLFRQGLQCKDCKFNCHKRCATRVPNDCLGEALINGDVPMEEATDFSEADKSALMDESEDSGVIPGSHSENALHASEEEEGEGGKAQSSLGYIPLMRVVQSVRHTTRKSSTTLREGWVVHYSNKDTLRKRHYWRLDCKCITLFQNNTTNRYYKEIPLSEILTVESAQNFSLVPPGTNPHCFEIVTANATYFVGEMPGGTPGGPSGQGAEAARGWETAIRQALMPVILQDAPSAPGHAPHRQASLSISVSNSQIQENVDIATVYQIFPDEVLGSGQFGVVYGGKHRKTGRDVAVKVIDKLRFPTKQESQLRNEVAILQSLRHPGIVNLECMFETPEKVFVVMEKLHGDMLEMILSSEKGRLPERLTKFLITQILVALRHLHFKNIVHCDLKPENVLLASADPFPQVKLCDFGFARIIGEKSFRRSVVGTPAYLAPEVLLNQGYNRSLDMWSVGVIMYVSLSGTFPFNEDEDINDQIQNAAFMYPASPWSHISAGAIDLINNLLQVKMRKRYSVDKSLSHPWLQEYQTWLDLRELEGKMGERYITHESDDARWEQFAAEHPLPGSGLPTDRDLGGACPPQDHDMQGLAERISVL

Cn1c2c(c3ccc(Cl)c(Cl)c31)C(C#N)C1(CCCC1)NC2=O (stereo not drawn) — ΔTm (thermal stability; DSF; 10 µM): -0.1 °C
O=S1(=O)N=C(NCc2ccc(OC(F)(F)F)cc2)Nc2cc(Cl)ccc21 — inhibition (binding; competition with immobilised ligand; 10 µM): > 90%
CN1CC(Oc2cnc(C#N)cc2-c2ccn3nc(NC(=O)C4CC4)cc3c2)C1 — inhibition (enzyme activity; inhibitor; 1 µM): -22%
Cn1cncc1C1=CN(c2ncnc3[nH]cnc23)CCS1 — inhibition (enzyme activity; inhibitor; radiometric; 50 nM): 38.2%
CNC(=O)Nc1ccc2c(c1)[C@@]1(CC2)OC(=O)N(CC(=O)N(Cc2ccc(F)cc2)[C@@H](C)C(F)(F)F)C1=O — remaining binding (cell-free assay; competition with immobilised ligand; 1 µM): 100%
CCN(CC)CCNC(=O)c1c(C)[nH]c(/C=C2\C(=O)Nc3ccc(F)cc32)c1C — inhibition (enzyme activity; inhibitor; 0.3 µM): 30%
CNc1cccc2cc(C(=O)Nc3ccc(C(=O)O)cc3)c(=O)[nH]c12 — inhibition (enzyme activity; inhibitor; 10 µM): 2.5%
COc1cccc(CNC(=O)c2nc3scc(COCc4ccc(C(=O)O)cc4)c3c(=O)[nH]2)c1 — remaining binding (cell-free assay; competition with immobilised ligand; 1 µM): 100%
O=C1NC(=O)c2cc(Nc3ccc(F)cc3)c(Nc3ccc(F)cc3)cc21 — remaining signal (cell-free assay; 0.5 µM): 86.8%
COc1cccc2c(NCc3ccccc3)nc(-n3c(N)nc4ccccc43)nc12 — inhibition (target engagement in cells; inhibitor; chemoproteomics; 20 mM): -4.3%
Cn1c2c(c3ccc(Cl)c(Cl)c31)C(C#N)C1(CCOCC1)NC2=O (stereo not drawn) — ΔTm (thermal stability; DSF; 10 µM): -0.1 °C
CSc1cccnc1N1CCN(Cc2nc3ccccc3[nH]2)CC1 — remaining binding (cell-free assay; competition with immobilised ligand; 1 µM): 100%
Cc1ccc(Nc2nccc(N(C)c3ccc4c(C)n(C)nc4c3)n2)cc1S(N)(=O)=O — inhibition (enzyme activity; inhibitor; 0.3 µM): 9%
Cn1cnc(Br)c1C1=CN(c2ncnc3[nH]cnc23)CCS1 — inhibition (enzyme activity; inhibitor; radiometric; 2 µM): 95.6%
Cc1cc(C)c(-n2ccn3nc(-c4cccnc4)cc23)cc1NC(=O)c1cc(C#N)cc(S(F)(F)(F)(F)F)c1 — remaining binding (cell-free assay; competition with immobilised ligand; 0.1 µM): 100%
CC(C)(C)c1nc(-c2cccc(NS(=O)(=O)c3c(F)cccc3F)c2F)c(-c2ccnc(N)n2)s1 — remaining activity (enzyme activity; inhibitor; radiometric; 1 µM): 30%
Nc1ncnc2occ(-c3ccc(NC(=O)Nc4cc(C(F)(F)F)ccc4F)cc3)c12 — remaining signal (cell-free assay; inhibitor; 20 µM): 43%
CO[C@H]1CC[C@H](CNc2ccc(S(=O)(=O)NC(=O)c3ccc(N4CCN(CC5=C(c6ccc(Cl)cc6)CC(C)(C)CC5)CC4)cc3Oc3cnc4[nH]ccc4c3)cc2[N+](=O)[O-])CC1 — remaining binding (cell-free assay; competition with immobilised ligand; 1 µM): 100%
Cc1cc(NC(=O)c2cccc3cc(-c4cccc5[nH]nc(N)c45)ccc23)ccc1F — activity vs control (enzyme activity; inhibitor; 0.1 µM): 91%
Cc1ccc(NC(=O)c2ccc(C)c(C(F)(F)F)c2)cc1C#Cc1nn(C2CCC(O)CC2)c2ncnc(N)c12 (stereo not drawn) — remaining signal (cell-free assay; 10 µM): 108%
COc1cc2c(N3CCN(C(=O)Nc4ccc(OC(C)C)cc4)CC3)ncnc2cc1OCCCN1CCCCC1 — remaining signal (cell-free assay; 0.5 µM): 96.4%
Cn1c2c(c3ccc(Cl)c(Cl)c31)C(C#N)C1(CCNCC1)NC2=O (racemic) — ΔTm (thermal stability; DSF; 10 µM): 0.9 °C
COc1ccc(COc2ccc(Cc3cnc(N)nc3N)cc2OC)cc1 — remaining signal (cell-free assay; 0.5 µM): 99.4%
Cn1c2c(Cl)c(Cl)ccc2c2cc[nH]c(=O)c21 — ΔTm (thermal stability; DSF; 10 µM): 0.4 °C
CNC(=O)c1cc(Oc2ccc(NC(=O)Nc3ccc(Cl)c(C(F)(F)F)c3)cc2)ccn1 — inhibition (enzyme activity; inhibitor; 0.3 µM): 5%
CCS(=O)(=O)c1cc2cc(C[C@@](O)(CC(C)(C)c3ccc(F)cc3C(N)=O)C(F)(F)F)[nH]c2cn1 — remaining binding (cell-free assay; competition with immobilised ligand; 1 µM): 89%
Cc1ccc(C(=O)Nc2ccc(CN3CCN(C)CC3)c(C(F)(F)F)c2)cc1C#Cc1cnc2cccnn12 — remaining activity (enzyme activity; inhibitor; 23.5 nM): 95%
CN([C@@H]1CCc2c(CC(=O)O)c3ccccc3n2C1)S(=O)(=O)c1ccc(F)cc1 — remaining binding (cell-free assay; competition with immobilised ligand; 1 µM): 100%
COc1cc2ncnc(Nc3ccc(Oc4ccccc4)cc3C)c2cc1OC — inhibition (enzyme activity; inhibitor; 1 µM): 9%
O=C(Nc1cnn(-c2csc(C(=O)NC3COC3)c2)c1)Nc1ccccc1Cl — remaining activity (enzyme activity; inhibitor; 5 µM): 92.8%
CC(C)(O)[C@H]1CC[C@H](Nc2ccc3ncc(-c4cccc(C(F)(F)F)c4)n3n2)CC1 — remaining activity (enzyme activity; inhibitor; 1 µM): 92%
Cn1c2c(Cl)c(Cl)ccc2c2cn[nH]c(=O)c21 — ΔTm (thermal stability; DSF; 10 µM): 0.1 °C
COc1cc(-c2cn(C3CCc4ccccc4N(CC(F)(F)F)C3=O)nn2)ccc1-n1ccc(C)n1 (stereo not drawn) — remaining binding (cell-free assay; competition with immobilised ligand; 1 µM): 86%
